The list is not random: actives were taken first. Their share in the collection is about 4.3%.
m5-HT2A agonist = mouse Htr2a agonists via beta-arrestin recruitment, primary screen, cell-based, luminescence | 5-hydroxytryptamine receptor 2A (Mus musculus), P35363 | CHO-K1 mHTR2A beta-arrestin complementation; percent of 30 µM serotonin response | activation, % at 7.6 µM | 360,000 compounds, 0.66% hits | AID 624169, 2012;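 active means activation above a run cutoff, the mean activation of all tested compounds plus 3 SD, cut at about 14% in these data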
TAAR1 ag = human TAAR1 agonists, primary screen, Fluo-8 calcium fluorescence, CHO RD-HGA16 cells; vehicle wells 0%, saturating PEA agonist 100%; activation, % at 3 µM; 360,000 compounds, 0.99% hits; AID 624467, 2012;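 active means activation above the mean activation of all test compounds in the run plus 3 SD, cut at about 38% in these data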
Target sequence (Q96RJ0 whole entry, looked up): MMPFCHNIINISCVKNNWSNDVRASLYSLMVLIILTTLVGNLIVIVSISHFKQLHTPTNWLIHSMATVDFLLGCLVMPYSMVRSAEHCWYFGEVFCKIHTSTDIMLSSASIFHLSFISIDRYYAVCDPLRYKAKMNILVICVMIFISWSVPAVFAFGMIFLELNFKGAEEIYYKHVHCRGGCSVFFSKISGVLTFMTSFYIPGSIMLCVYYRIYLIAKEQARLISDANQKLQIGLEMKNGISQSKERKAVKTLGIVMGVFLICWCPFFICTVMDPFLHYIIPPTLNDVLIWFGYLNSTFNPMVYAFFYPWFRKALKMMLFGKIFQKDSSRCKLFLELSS
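Test system: RD-HGA16 (CHO) cells co-expressing Gα16 and hTAAR1 | Doses: Single dose, 3 µM | Schedule: 17-24 h seeding, 75 min 37 °C dye, 30 min RT | Evaluation: % activation from peak over basal fluorescence ratio, DMSO-to-PEA scaled | Technique: Kinetic Fluo-8 calcium fluorescence | Benchmarks: Low control DMSO, high control PEA (EC100)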
Beta2AR agonist = beta2AR agonists driving receptor internalization, primary screen, cell-based, FAP fluorogen, flow cytometry; Beta-2 adrenergic receptor (Homo sapiens), P07550; Am2.2-beta2AR cells; response, % (test concentration not listed); 340,000 compounds, 0.43% hits; AID 504454, 2011;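 active means response above a set limit, near 3 SD of response in nonfluorescent compounds, cut at about 42% in these data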
Target sequence (P07550 whole entry, looked up): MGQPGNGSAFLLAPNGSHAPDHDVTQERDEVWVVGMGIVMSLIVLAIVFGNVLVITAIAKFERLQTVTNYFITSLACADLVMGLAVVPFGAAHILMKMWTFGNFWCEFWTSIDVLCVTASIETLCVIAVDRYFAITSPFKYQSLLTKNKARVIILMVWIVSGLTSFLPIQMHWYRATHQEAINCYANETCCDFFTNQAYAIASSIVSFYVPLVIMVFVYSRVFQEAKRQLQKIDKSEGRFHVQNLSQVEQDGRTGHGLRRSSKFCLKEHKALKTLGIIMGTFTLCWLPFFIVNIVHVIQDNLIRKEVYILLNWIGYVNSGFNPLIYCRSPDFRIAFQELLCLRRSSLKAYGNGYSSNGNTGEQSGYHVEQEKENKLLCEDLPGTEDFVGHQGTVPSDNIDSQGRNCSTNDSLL
MC4R antag cAMP = MC4R antagonists of cAMP signaling, primary screen, cell-based, TR-FRET, antagonist arm of biased-ligand search | MC4R-expressing cells, MTII-stimulated cAMP, LANCE TR-FRET | AID 540295, 2011 | inhibition, % at 6.5 µM | 360,000 compounds, 0.48% hits | Melanocortin receptor 4 (Homo sapiens), P32245;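 active means inhibition above its plate's cutoff, the mean of tested wells on that plate plus 3 SD, cut at about 29% in these data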
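Material: human MC4R-expressing U2OS cells. Probe or stimulus: Melanotan II challenge. Dosing: 6.5 µM single dose. Times: 30-min compound, 1-h challenge, 1-h detection, room temperature. Technique: TR-FRET with Eu-cAMP and labeled anti-cAMP, 671 nm. Replication: singlicate.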
MC4R barr agon = MC4R agonists recruiting beta-arrestin, primary screen, cell-based, luminescence, agonist arm of biased-ligand search | Melanocortin receptor 4 (Homo sapiens), P32245 | U2OS MC4R beta-arrestin complementation; percent of melanotan II response, DMSO zero | activation, % at 8.9 µM | 360,000 compounds, 0.98% hits | AID 540308, 2011;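 active means activation above a per-plate cutoff, the mean activation of sample wells on that plate plus 3 SD, cut at about 8% in these data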
TAAR1 antagonist = human TAAR1 antagonists, primary screen, Fluo-8 calcium fluorescence, CHO RD-HGA16 cells; Trace amine-associated receptor 1 (Homo sapiens), Q96RJ0; antagonist; inhibition, % at 3 µM; 360,000 compounds, 1.5% hits;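 active means inhibition above a per-plate cutoff, the mean inhibition of test compounds on that plate plus 3 SD, cut at about 49% in these data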
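System: CHO RD-HGA16 cells bearing hTAAR1. Reagent: EC80 β-phenethylamine stimulus. Schedule: seeding 17-24 h prior, 75-min 37 °C, 30-min RT dye loading. Signal: Fluo-8 intracellular calcium dye fluorescence, real-time kinetic reads. Read-out: % inhibition from peak post-agonist over basal fluorescence ratio. Benchmarks: vehicle wells and EC80 agonist wells. Replicates: n of 1.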
TAAR1 nonsel count = nonselective antagonists in TAAR1 counter-screen cells, counter-screen for hTAAR1 antagonist project, cell-based, fluorescence, calcium. AID 651780, 2012. shares compounds with TAAR1 antagonist. counterscreen cell line, antagonist mode. inhibition, % at 3 µM. 2,400 compounds, 77% hits; in the data active means inhibition above about 22%;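 further: CHO-Ga16 host cells stimulated with ATP at an EC80 level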
TAAR1 antag conf = human TAAR1 antagonists, retest of hits, confirmation, cell-based, fluorescence; TAAR1-expressing cells, fluorescence antagonist read-out; shares compounds with TAAR1 antagonist; 2,400 compounds, 40% hits; inhibition, % at 3 µM; in the data active means inhibition above about 49%;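 further: CHO-Ga16 host cells challenged with agonist PEA near its EC80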
Ga16 ag counter = calcium activation in Ga16-expressing cells, counter-screen for TAAR1 antagonist project, cell-based, fluorescence; AID 651953, 2012; activation, % at 3 µM; shares compounds with TAAR1 antagonist; 2,400 compounds, 18% hits; agonist counterscreen; in the data active means activation above about 12%
TAAR1 ag count = TAAR1 activation by candidate antagonists – cell-based, fluorescence, counter-screen for TAAR1 antagonist project; shares compounds with TAAR1 antagonist; hTAAR1 cell line, agonist mode; activation, % at 3 µM; 2,400 compounds, 2% hits; AID 651955, 2012; in the data active means activation above about 37%;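 further: CHO cells stably expressing TAAR1 with calcium dye readout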
A number is an active result.

What do the screens show for `CC(C)(C)N(Cc1ccccc1)C(=O)COC(=O)CSc1ccc([N+](=O)[O-])cc1`?
m5-HT2A agonist: inactive; TAAR1 ag: inactive; Beta2AR agonist: inactive; MC4R antag cAMP: inactive; MC4R barr agon: inactive; TAAR1 antagonist: 67; TAAR1 nonsel count: 31; TAAR1 antag conf: inactive; Ga16 ag counter: inactive; TAAR1 ag count: inactive

Results for CC(=O)N1CCN(c2ccc(N3CCN(Cc4ccccc4)[C@H](C)C3)c(C)c2)[C@H](C)C1 ?
TAAR1 ag: inactive; TAAR1 antagonist: inactive

How did C=CCOc1ccc(/C=N/n2nnnc2N)cc1OC do in these assays?
m5-HT2A agonist: inactive; TAAR1 ag: inactive; Beta2AR agonist: inactive; MC4R antag cAMP: inactive; MC4R barr agon: inactive; TAAR1 antagonist: inactive

How did O=C(CCCCCN1C(=O)[C@@H]2Cc3ccccc3CN2C1=O)Nc1cccc(F)c1 do in these assays?
m5-HT2A agonist: inactive; TAAR1 ag: inactive; Beta2AR agonist: inactive; MC4R antag cAMP: inactive; MC4R barr agon: inactive; TAAR1 antagonist: 67; TAAR1 nonsel count: 42; TAAR1 antag conf: 60; Ga16 ag counter: 13; TAAR1 ag count: inactive

How did Cc1c(-c2ccccc2)nnn1-c1ccc(F)c(Cl)c1 do in these assays?
TAAR1 ag: inactive; TAAR1 antagonist: inactive

Results for COc1cccc(OCCn2cc(C(=O)c3ccco3)c3ccccc32)c1 ?
m5-HT2A agonist: inactive; TAAR1 ag: inactive; Beta2AR agonist: inactive; MC4R antag cAMP: inactive; MC4R barr agon: inactive; TAAR1 antagonist: 70.3; TAAR1 nonsel count: 22.5; TAAR1 antag conf: inactive; Ga16 ag counter: inactive; TAAR1 ag count: inactive

What do the screens show for `COc1cc(C2CC(=O)c3c([nH]c(C(=O)OCCOC(C)C)c3C)C2)cc(OC)c1OC` (configuration not stated)?
m5-HT2A agonist: inactive; TAAR1 ag: inactive; Beta2AR agonist: inactive; MC4R antag cAMP: inactive; MC4R barr agon: inactive; TAAR1 antagonist: 64; TAAR1 nonsel count: 35; TAAR1 antag conf: inactive; Ga16 ag counter: 12; TAAR1 ag count: inactive

Results for Brc1ccc(-n2cnc(-c3ccccc3)c2)cc1 ?
m5-HT2A agonist: inactive; TAAR1 ag: inactive; Beta2AR agonist: inactive; MC4R antag cAMP: inactive; MC4R barr agon: inactive; TAAR1 antagonist: inactive

How did CSCC[C@@H](C(=O)NCCCCCCCCCCC(=O)N1CCN(C(=O)OC(C)(C)C)CC1)n1cc(CCO)nn1 do in these assays?
m5-HT2A agonist: inactive; TAAR1 ag: inactive; Beta2AR agonist: inactive; MC4R antag cAMP: inactive; MC4R barr agon: inactive; TAAR1 antagonist: 50.2; TAAR1 nonsel count: 27.6; TAAR1 antag conf: inactive; Ga16 ag counter: inactive; TAAR1 ag count: inactive

What do the screens show for `COc1ccc(CN2CCN(C(=O)c3cc(-c4cccnc4)nc4ccc(Cl)cc34)CC2)c(OC)c1OC`?
m5-HT2A agonist: inactive; TAAR1 ag: inactive; Beta2AR agonist: inactive; MC4R antag cAMP: inactive; MC4R barr agon: inactive; TAAR1 antagonist: 72; TAAR1 nonsel count: 32; TAAR1 antag conf: 54; Ga16 ag counter: inactive; TAAR1 ag count: inactive

What do the screens show for `O=S1(=O)CC(N2CC=CC2)CN1Cc1cn(Cc2ccc(Cl)cc2)nn1` (configuration not stated)?
m5-HT2A agonist: inactive; TAAR1 ag: inactive; TAAR1 antagonist: inactive

How did Cc1ccc(CCNC(=O)C2CCN(S(=O)(=O)c3cccc4cccnc34)CC2)cc1 do in these assays?
m5-HT2A agonist: inactive; TAAR1 ag: inactive; Beta2AR agonist: inactive; MC4R antag cAMP: inactive; MC4R barr agon: inactive; TAAR1 antagonist: inactive

Results for COc1ccc(CNC(=O)Cc2nn(C)c(=O)c3ccccc23)cc1 ?
m5-HT2A agonist: inactive; TAAR1 ag: inactive; Beta2AR agonist: inactive; MC4R antag cAMP: inactive; MC4R barr agon: inactive; TAAR1 antagonist: inactive

Results for C/C(=N\Nc1nc(Cl)c(Cl)cc1Cl)c1ccc(S(=O)(=O)NCc2ccco2)cc1 ?
m5-HT2A agonist: inactive; TAAR1 ag: inactive; Beta2AR agonist: inactive; MC4R antag cAMP: inactive; MC4R barr agon: inactive; TAAR1 antagonist: 64.8; TAAR1 nonsel count: 40.1; TAAR1 antag conf: 52.3; Ga16 ag counter: inactive; TAAR1 ag count: inactive

Results for Cn1cccc1/C=N\NC(=O)C1COc2ccc(C(C)(C)C)cc2O1 (configuration not stated) ?
m5-HT2A agonist: inactive; TAAR1 ag: inactive; Beta2AR agonist: inactive; MC4R antag cAMP: inactive; MC4R barr agon: inactive; TAAR1 antagonist: 51; TAAR1 nonsel count: 25; TAAR1 antag conf: inactive; Ga16 ag counter: inactive; TAAR1 ag count: inactive

Results for CCC1(CC)NC(=O)N(CC(=O)OCC(=O)Nc2ccccc2[N+](=O)[O-])C1=O ?
m5-HT2A agonist: inactive; TAAR1 ag: inactive; Beta2AR agonist: inactive; MC4R antag cAMP: inactive; MC4R barr agon: inactive; TAAR1 antagonist: 68; TAAR1 nonsel count: 23; TAAR1 antag conf: 52; Ga16 ag counter: 12; TAAR1 ag count: inactive

How did O=S(=O)(c1ccccc1Br)N(Cc1ccccc1)CC(O)COCc1ccccc1 (configuration not stated) do in these assays?
m5-HT2A agonist: inactive; TAAR1 ag: inactive; Beta2AR agonist: inactive; MC4R antag cAMP: inactive; MC4R barr agon: inactive; TAAR1 antagonist: 58.9; TAAR1 nonsel count: inactive; TAAR1 antag conf: inactive; Ga16 ag counter: inactive; TAAR1 ag count: inactive

What do the screens show for `CC(C)C(=O)N1CCN(c2ccc(NC(=O)c3cccs3)cc2Cl)CC1`?
m5-HT2A agonist: inactive; TAAR1 ag: inactive; Beta2AR agonist: inactive; MC4R antag cAMP: inactive; MC4R barr agon: inactive; TAAR1 antagonist: inactive
